In brackets after ≈: the same amount, converted by molar mass. Activity calls are given as the source filed them. The rule behind the calls is not given here.
Assays:
Mus musculus = assay: Antiinflammatory activity in mouse assessed as inhibition of carrageenan-induced increase in paw volume at 200 mg/kg, ip administered 1 hr prior to carrageenan challenge measured after 3 hrs relative to control; assay type: functional; details: route intraperitoneal
Procedure, shortened: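 Mice were fasted 2 h and placed in groups of five. Controls received saline i.p. Phenylbutazone was given at 100 mg/kg i.p., curcumin at 200 mg/kg i.p., and derivatives at 200 mg/kg. After 1 h, 0.1 mL of 1% carrageenan in saline was injected subplantar into the right hind paw. Paw volume was followed by plethysmometer for 3 h, and % inhibition was calculated as (Vc − Vt)/Vc × 100.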

Trichoderma viride [1] = assay: Antifungal activity against Trichoderma viride MTCC 1107 after 48 hrs; assay type: functional; details: MTCC 1107, 48 h
Trichoderma viride [2] = assay: Antifungal activity against Trichoderma viride MTCC 1107 assessed as zone of inhibition at 20 uM after 48 hrs by disc diffusion method; assay type: functional
Procedure, shortened: (§1)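 Spores from 4-day potato dextrose agar cultures, suspended in sterile water at 1.5 × 10⁵ CFU/mL. 0.2 mL was spread on potato dextrose agar. 5 mm filter-paper discs soaked with test compound were laid on the lawn. Incubation was 48 h at 28 °C, then the inhibition zone was measured in mm. Fluconazole was the positive control and acetone the negative control.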

Trichoderma viride [3] = assay: Antifungal activity against Trichoderma viride MTCC 1107 assessed as zone of inhibition at 40 uM after 48 hrs by disc diffusion method; assay type: functional; procedure, shortened: as §1
Trichoderma viride [4] = assay: Antifungal activity against Trichoderma viride MTCC 1107 assessed as zone of inhibition at 80 uM after 48 hrs by disc diffusion method; assay type: functional; details: MTCC 1107, 48 h, read-out: IZ; procedure, shortened: as §1
Curvularia lunata [5] = assay: Antifungal activity against Curvularia lunata MTCC 581 after 48 hrs; assay type: functional; details: MTCC 581, 48 h
Curvularia lunata [6] = assay: Antifungal activity against Curvularia lunata MTCC 581 assessed as zone of inhibition at 20 uM after 48 hrs by disc diffusion method; assay type: functional; procedure, shortened: as §1
Curvularia lunata [7] = assay: Antifungal activity against Curvularia lunata MTCC 581 assessed as zone of inhibition at 40 uM after 48 hrs by disc diffusion method; assay type: functional; details: MTCC 581, 48 h, read-out: IZ; procedure, shortened: as §1
Aspergillus flavus [8] = assay: Antifungal activity against Aspergillus flavus MTCC 1021 after 48 hrs; assay type: functional
Curvularia lunata [9] = assay: Antifungal activity against Curvularia lunata MTCC 581 assessed as zone of inhibition at 80 uM after 48 hrs by disc diffusion method; assay type: functional; details: MTCC 581, 48 h, read-out: IZ; procedure, shortened: as §1
Aspergillus flavus [10] = assay: Antifungal activity against Aspergillus flavus MTCC 1021 assessed as zone of inhibition at 80 uM after 48 hrs by disc diffusion method; assay type: functional; procedure, shortened: as §1
Aspergillus niger [11] = assay: Antifungal activity against Aspergillus niger MTCC 1108 after 48 hrs; assay type: functional
Aspergillus niger [12] = assay: Antifungal activity against Aspergillus niger MTCC 1108 assessed as zone of inhibition at 80 uM after 48 hrs by disc diffusion method; assay type: functional; procedure, shortened: as §1
Escherichia coli [13] = assay: Antimicrobial activity against Escherichia coli ATCC 35218 after 24 hrs by broth micro serial dilution method; assay type: functional; details: ATCC 35218, 24 h
Procedure, shortened: (§2)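 This was broth microdilution in autoclaved Mueller-Hinton broth. 150 µL of compound per well was serially diluted […], and 50 µL of test organism was added. Plates were incubated 24 h at 37 °C and optical density was read.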

Escherichia coli [14] = assay: Antimicrobial activity against Escherichia coli ATCC 35218 assessed as diameter of inhibition zone at 20 uM after 24 hrs by Kirby -Baur disc diffusion method; assay type: functional
Procedure, shortened: (§3)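 Kirby-Bauer disc diffusion was used. Acetone stocks (160 µM) were serially doubled down to 80, 40 and 20 µM. 4 µL of each went onto 5 mm sterile paper discs, which were dried 30 min at 50 °C. Inoculum was 1.5 × 10⁸ CFU/mL diluted to 3 × 10² CFU/mL, and 50 µL was spread on Mueller-Hinton agar. After 24 h at 37 °C the inhibition-zone diameter was measured. Ciprofloxacin served as positive control.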

Escherichia coli [15] = assay: Antimicrobial activity against Escherichia coli ATCC 35218 assessed as diameter of inhibition zone at 40 uM after 24 hrs by Kirby -Baur disc diffusion method; assay type: functional; procedure, shortened: as §3
Escherichia coli [16] = assay: Antimicrobial activity against Escherichia coli ATCC 35218 assessed as diameter of inhibition zone at 80 uM after 24 hrs by Kirby -Baur disc diffusion method; assay type: functional; details: ATCC 35218, 24 h, read-out: DIZ; procedure, shortened: as §3
Pseudomonas aeruginosa [17] = assay: Antimicrobial activity against Pseudomonas aeruginosa ATCC 15499 after 24 hrs by broth micro serial dilution method; assay type: functional; details: ATCC 15499, 24 h; procedure, shortened: as §2
Pseudomonas aeruginosa [18] = assay: Antimicrobial activity against Pseudomonas aeruginosa ATCC 15499 assessed as diameter of inhibition zone at 20 uM after 24 hrs by Kirby -Baur disc diffusion method; assay type: functional; procedure, shortened: as §3
Pseudomonas aeruginosa [19] = assay: Antimicrobial activity against Pseudomonas aeruginosa ATCC 15499 assessed as diameter of inhibition zone at 40 uM after 24 hrs by Kirby -Baur disc diffusion method; assay type: functional; procedure, shortened: as §3
Pseudomonas aeruginosa [20] = assay: Antimicrobial activity against Pseudomonas aeruginosa ATCC 15499 assessed as diameter of inhibition zone at 80 uM after 24 hrs by Kirby -Baur disc diffusion method; assay type: functional; details: ATCC 15499, 24 h, read-out: DIZ; procedure, shortened: as §3
Salmonella typhi [21] = assay: Antimicrobial activity against Salmonella typhi ATCC 23564 after 24 hrs by broth micro serial dilution method; assay type: functional, Salmonella enterica subsp. enterica serovar Typhi; details: Salmonella enterica, ATCC 23564, 24 h
Salmonella typhi [22] = assay: Antimicrobial activity against Salmonella typhi ATCC 23564 assessed as diameter of inhibition zone at 20 uM after 24 hrs by Kirby -Baur disc diffusion method; assay type: functional; details: Salmonella enterica subsp. enterica serovar Typhi
Salmonella typhi [23] = assay: Antimicrobial activity against Salmonella typhi ATCC 23564 assessed as diameter of inhibition zone at 40 uM after 24 hrs by Kirby -Baur disc diffusion method; assay type: functional, Salmonella enterica subsp. enterica serovar Typhi; details: Salmonella enterica, ATCC 23564, 24 h; read-out: DIZ
Salmonella typhi [24] = assay: Antimicrobial activity against Salmonella typhi ATCC 23564 assessed as diameter of inhibition zone at 80 uM after 24 hrs by Kirby -Baur disc diffusion method; assay type: functional, Salmonella enterica subsp. enterica serovar Typhi; details: Salmonella enterica, ATCC 23564, 24 h; read-out: DIZ
Bacillus cereus [25] = assay: Antimicrobial activity against Bacillus cereus MTCC 7350 after 24 hrs by broth micro serial dilution method; assay type: functional; details: MTCC 7350, 24 h; procedure, shortened: as §2
Bacillus cereus [26] = assay: Antimicrobial activity against Bacillus cereus MTCC 7350 assessed as diameter of inhibition zone at 80 uM after 24 hrs by Kirby -Baur disc diffusion method; assay type: functional; details: MTCC 7350, 24 h, read-out: DIZ; procedure, shortened: as §3
Staphylococcus aureus [27] = assay: Antimicrobial activity against Staphylococcus aureus ATCC 11632 after 24 hrs by broth micro serial dilution method; assay type: functional; details: ATCC 11632, 24 h; procedure, shortened: as §2
Staphylococcus aureus [28] = assay: Antimicrobial activity against Staphylococcus aureus ATCC 11632 assessed as diameter of inhibition zone at 80 uM after 24 hrs by Kirby -Baur disc diffusion method; assay type: functional; procedure, shortened: as §3

For `COc1cc(/C=C/C(=O)CC(=O)/C=C/c2ccc(O)c(OC)c2)ccc1O` [CURCUMIN], the inhibition in vivo at 200 mg/kg (Mus musculus) was 12.9%, the MIC (Trichoderma viride [1]) was > 80 µM and the “inhibition zone (IZ)” value (Trichoderma viride [2]) was “inactive”. For the same compound, the “inhibition zone (IZ)” value (Trichoderma viride [3]) was “inactive”, the zone of inhibition at 80 µM (Trichoderma viride [4]) was 9 mm and the MIC (Curvularia lunata [5]) was > 80 µM. For the same compound, the “inhibition zone (IZ)” value (Curvularia lunata [6]) was “inactive”, the zone of inhibition at 40 µM (Curvularia lunata [7]) was 9 mm and the MIC (Aspergillus flavus [8]) was “inactive”. The zone of inhibition at 80 µM (Curvularia lunata [9]) was 11 mm, the “inhibition zone (IZ)” value (Aspergillus flavus [10]) was “inactive” and the MIC (Aspergillus niger [11]) was “inactive”. The “inhibition zone (IZ)” value (Aspergillus niger [12]) was “inactive”, the MIC (Escherichia coli [13]) was > 80 µM and the “diameter of the inhibition zone (DIZ)” value (Escherichia coli [14]) was “inactive”. For the same compound, the “diameter of the inhibition zone (DIZ)” value (Escherichia coli [15]) was “inactive”, the zone of inhibition at 80 µM (Escherichia coli [16]) was 12 mm and the MIC (Pseudomonas aeruginosa [17]) was > 80 µM. The “diameter of the inhibition zone (DIZ)” value (Pseudomonas aeruginosa [18]) was “inactive”, the “diameter of the inhibition zone (DIZ)” value (Pseudomonas aeruginosa [19]) was “inactive” and the zone of inhibition at 80 µM (Pseudomonas aeruginosa [20]) was 11 mm. The MIC (Salmonella typhi [21]) was > 80 µM, the “diameter of the inhibition zone (DIZ)” value (Salmonella typhi [22]) was “inactive” and the zone of inhibition at 40 µM (Salmonella typhi [23]) was 9 mm. For the same compound, the zone of inhibition at 80 µM (Salmonella typhi [24]) was 11 mm, the MIC (Bacillus cereus [25]) was > 80 µM and the zone of inhibition at 80 µM (Bacillus cereus [26]) was 9 mm. The MIC (Staphylococcus aureus [27]) was 80 µM (≈ 29.5 µg/mL) and the “diameter of the inhibition zone (DIZ)” value (Staphylococcus aureus [28]) was “inactive”.
